Assay results: ChEMBL document CHEMBL3352261, “Discovery of inhibitors of the mitotic kinase TTK based on N-(3-(3-sulfamoylphenyl)-1H-indazol-5-yl)-acetamides and carboxamides” (Bioorg Med Chem, 2014)
The source made the active and inactive calls. The calls are words filed in the database; no cut-off is given here.

Columns and labels:
[1] = Antitumor activity against human HCT116 cells xenografted in SCID mouse assessed as tumor growth inhibition at 15 mg/kg, ip qd for 5 days; assay type: functional; conditions: HCT-116, ip, 120 h, route intraperitoneal, read-out: TGI
In short: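 HCT116 xenografts were grown in mice and dosed by the intraperitoneal route once daily. Tumor volume was tracked and compared with a negative-control arm, and the result was expressed as percent tumor growth inhibition. Body weight was monitored across all arms.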

[2] = molecular target: Receptor-type tyrosine-protein kinase FLT3 (Homo sapiens) (UniProt P36888); assay: Inhibition of FLT3 (unknown origin) by FRET-based homogenous assay
[3] = molecular target: T1, Dual specificity protein kinase TTK (Homo sapiens, UniProt P33981); assay: Inhibition of GST-fused full length human TTK compound pre-incubated for 15 mins prior ATP addition by MBP-based assay
T1 sequence (P33981 whole entry): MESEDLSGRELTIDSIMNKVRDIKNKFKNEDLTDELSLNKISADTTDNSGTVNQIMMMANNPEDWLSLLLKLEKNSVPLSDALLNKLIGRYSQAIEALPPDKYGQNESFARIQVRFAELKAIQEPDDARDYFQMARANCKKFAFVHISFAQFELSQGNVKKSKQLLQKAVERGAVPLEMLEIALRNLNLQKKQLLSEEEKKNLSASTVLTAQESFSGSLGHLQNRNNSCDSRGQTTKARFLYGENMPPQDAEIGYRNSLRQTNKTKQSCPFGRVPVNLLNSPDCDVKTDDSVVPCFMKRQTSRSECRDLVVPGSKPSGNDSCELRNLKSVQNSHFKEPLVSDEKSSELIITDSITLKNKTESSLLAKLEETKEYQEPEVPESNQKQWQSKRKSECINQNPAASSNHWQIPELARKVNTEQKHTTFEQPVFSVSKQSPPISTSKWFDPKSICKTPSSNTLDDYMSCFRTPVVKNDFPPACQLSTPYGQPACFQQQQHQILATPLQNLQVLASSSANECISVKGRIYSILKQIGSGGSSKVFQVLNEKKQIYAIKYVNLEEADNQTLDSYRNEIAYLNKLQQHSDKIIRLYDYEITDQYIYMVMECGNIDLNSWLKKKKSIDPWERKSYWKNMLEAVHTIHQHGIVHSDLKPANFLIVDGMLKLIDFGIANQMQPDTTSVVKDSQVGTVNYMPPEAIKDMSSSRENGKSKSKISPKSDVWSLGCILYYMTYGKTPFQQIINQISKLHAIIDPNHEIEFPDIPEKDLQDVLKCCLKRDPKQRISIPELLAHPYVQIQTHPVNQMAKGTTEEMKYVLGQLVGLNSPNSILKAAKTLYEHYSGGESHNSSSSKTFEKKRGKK

[4] = Cell cycle arrest in human HCT116 cells at 500 to 2500 nM after 2 days by flow cytometry; assay type: functional, cell-based; conditions: HCT-116
Cytochrome P450 3A4 [5] = molecular target: T2, Cytochrome P450 3A4 (Homo sapiens, UniProt P08684); assay: Inhibition of CYP3A4 in supersomes (unknown origin) using 7-benzyloxy-4-trifluoromethylcoumarin as substrate after 30 mins; assay type: ADME
Cytochrome P450 3A4 [6] = molecular target: T2, Cytochrome P450 3A4; assay: Inhibition of CYP3A4 in supersomes (unknown origin) using Dibenzylfluorescein as substrate after 10 mins; assay type: ADME
Cytochrome P450 2C19 = Cytochrome P450 2C19 (Homo sapiens, UniProt P33261); assay: Inhibition of CYP2C19 in supersomes (unknown origin) using MFC as substrate after 30 mins; assay type: ADME
[7] = Permeability of the compound at pH 7.4 by PAMPA; assay type: ADME; conditions: read-out: permeability
[8] = Growth inhibition of human HCT116 cells after 5 days by SRB assay; assay type: functional; conditions: HCT-116, 120 h
Cytochrome P450 2D6 = Cytochrome P450 2D6 (Homo sapiens, UniProt P10635); assay: Inhibition of CYP2D6 in supersomes (unknown origin) using AMMC as substrate after 30 mins; assay type: ADME
Cytochrome P450 1A2 = molecular target: T3, Cytochrome P450 1A2 (Homo sapiens, UniProt P05177); assay: Inhibition of CYP1A2 in supersomes (unknown origin) using CEC as substrate after 30 mins; assay type: ADME
T3 sequence (P05177 whole entry): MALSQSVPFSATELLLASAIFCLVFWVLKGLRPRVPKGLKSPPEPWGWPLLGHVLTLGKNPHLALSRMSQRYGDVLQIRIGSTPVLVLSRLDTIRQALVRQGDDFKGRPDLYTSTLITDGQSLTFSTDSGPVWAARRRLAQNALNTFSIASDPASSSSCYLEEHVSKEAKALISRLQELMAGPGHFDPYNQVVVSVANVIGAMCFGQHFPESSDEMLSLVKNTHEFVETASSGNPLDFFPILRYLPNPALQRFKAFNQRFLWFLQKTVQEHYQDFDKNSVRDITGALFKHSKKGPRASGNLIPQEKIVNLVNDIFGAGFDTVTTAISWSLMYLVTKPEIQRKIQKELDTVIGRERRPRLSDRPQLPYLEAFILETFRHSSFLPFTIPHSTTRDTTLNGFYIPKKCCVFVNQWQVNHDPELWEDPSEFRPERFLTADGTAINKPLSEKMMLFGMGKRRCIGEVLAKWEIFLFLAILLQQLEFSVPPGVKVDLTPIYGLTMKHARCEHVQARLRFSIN

[9] = molecular target: Serine/threonine-protein kinase Chk2 (Homo sapiens, UniProt O96017); assay: Inhibition of CHK2 (unknown origin) by FRET-based homogenous assay
Aurora kinase B = Aurora kinase B (Homo sapiens, UniProt Q96GD4); assay: Inhibition of Aurora B (unknown origin) by FRET-based homogenous assay
[10] = Solubility of the compound at pH 7.4; assay type: physicochemical; conditions: buffer
[11] = molecular target: T4, Serine/threonine-protein kinase PLK4 (Homo sapiens, UniProt O00444); assay: Inhibition of GST-tagged human PLK4 (1-391 residues) phosphorylation by ELISA
T4 sequence (O00444 whole entry): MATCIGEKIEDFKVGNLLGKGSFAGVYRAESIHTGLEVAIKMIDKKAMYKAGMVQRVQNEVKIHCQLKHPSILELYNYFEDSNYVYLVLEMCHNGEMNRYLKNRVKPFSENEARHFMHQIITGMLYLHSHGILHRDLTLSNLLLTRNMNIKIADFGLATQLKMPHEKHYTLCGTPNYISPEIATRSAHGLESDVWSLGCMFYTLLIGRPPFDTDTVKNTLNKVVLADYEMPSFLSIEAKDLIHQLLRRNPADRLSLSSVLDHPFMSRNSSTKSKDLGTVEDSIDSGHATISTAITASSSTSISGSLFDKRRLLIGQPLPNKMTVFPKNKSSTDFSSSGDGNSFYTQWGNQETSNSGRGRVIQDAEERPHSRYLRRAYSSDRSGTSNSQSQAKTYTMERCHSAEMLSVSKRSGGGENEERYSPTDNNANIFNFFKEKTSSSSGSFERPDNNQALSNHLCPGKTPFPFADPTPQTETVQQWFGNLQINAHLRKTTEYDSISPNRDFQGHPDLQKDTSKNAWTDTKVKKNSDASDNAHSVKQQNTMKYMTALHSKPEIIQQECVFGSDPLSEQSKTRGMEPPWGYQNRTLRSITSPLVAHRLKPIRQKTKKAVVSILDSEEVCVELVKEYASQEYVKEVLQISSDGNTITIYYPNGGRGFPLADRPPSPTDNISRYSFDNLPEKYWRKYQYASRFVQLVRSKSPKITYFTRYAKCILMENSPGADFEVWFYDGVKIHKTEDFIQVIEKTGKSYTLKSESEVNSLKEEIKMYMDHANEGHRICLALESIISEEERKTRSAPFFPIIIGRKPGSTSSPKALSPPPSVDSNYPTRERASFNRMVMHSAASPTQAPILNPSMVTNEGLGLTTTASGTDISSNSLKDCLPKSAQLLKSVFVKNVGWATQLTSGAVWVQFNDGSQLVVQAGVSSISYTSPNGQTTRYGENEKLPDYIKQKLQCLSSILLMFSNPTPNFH

[12] = molecular target: T1, Dual specificity protein kinase TTK; assay: Inhibition of SUMO-tagged human TTK (1-275 residues) compound pre-incubated for 15 mins prior ATP addition by MBP-based assay
Cytochrome P450 2C9 = Cytochrome P450 2C9 (Homo sapiens, UniProt P11712); assay: Inhibition of CYP2C9 in supersomes (unknown origin) using MFC as substrate after 30 mins; assay type: ADME
Chain of Cytochrome P450 2C9 (P11712 whole entry): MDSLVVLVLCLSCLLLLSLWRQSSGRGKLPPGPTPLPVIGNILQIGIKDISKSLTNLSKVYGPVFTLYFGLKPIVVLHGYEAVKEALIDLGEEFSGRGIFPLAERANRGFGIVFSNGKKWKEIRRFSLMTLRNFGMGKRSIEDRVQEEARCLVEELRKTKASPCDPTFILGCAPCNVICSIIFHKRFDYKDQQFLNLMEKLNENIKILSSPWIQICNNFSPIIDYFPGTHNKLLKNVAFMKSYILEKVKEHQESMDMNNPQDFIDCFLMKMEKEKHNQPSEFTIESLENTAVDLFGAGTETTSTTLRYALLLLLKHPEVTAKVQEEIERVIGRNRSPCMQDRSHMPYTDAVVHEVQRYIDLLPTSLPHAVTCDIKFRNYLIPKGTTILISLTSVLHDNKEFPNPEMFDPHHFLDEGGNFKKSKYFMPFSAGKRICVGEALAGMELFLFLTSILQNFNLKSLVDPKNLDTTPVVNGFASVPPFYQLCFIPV

T2 sequence (P08684 whole entry): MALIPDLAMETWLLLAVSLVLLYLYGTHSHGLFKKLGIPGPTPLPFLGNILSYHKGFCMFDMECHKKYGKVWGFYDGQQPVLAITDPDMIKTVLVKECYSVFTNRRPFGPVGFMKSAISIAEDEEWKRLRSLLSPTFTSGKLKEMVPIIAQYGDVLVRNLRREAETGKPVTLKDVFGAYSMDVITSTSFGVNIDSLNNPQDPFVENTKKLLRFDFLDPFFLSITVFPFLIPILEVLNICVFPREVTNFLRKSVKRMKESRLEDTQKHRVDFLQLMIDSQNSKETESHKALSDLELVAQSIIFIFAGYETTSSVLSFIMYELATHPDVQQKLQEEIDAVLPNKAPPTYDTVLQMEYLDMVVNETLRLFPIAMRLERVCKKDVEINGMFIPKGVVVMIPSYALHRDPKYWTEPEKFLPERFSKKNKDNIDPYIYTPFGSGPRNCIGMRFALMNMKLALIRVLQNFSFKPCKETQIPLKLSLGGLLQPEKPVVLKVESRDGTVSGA
Chain of Receptor-type tyrosine-protein kinase FLT3 (Homo sapiens) (P36888 whole entry, the tested form may be a part): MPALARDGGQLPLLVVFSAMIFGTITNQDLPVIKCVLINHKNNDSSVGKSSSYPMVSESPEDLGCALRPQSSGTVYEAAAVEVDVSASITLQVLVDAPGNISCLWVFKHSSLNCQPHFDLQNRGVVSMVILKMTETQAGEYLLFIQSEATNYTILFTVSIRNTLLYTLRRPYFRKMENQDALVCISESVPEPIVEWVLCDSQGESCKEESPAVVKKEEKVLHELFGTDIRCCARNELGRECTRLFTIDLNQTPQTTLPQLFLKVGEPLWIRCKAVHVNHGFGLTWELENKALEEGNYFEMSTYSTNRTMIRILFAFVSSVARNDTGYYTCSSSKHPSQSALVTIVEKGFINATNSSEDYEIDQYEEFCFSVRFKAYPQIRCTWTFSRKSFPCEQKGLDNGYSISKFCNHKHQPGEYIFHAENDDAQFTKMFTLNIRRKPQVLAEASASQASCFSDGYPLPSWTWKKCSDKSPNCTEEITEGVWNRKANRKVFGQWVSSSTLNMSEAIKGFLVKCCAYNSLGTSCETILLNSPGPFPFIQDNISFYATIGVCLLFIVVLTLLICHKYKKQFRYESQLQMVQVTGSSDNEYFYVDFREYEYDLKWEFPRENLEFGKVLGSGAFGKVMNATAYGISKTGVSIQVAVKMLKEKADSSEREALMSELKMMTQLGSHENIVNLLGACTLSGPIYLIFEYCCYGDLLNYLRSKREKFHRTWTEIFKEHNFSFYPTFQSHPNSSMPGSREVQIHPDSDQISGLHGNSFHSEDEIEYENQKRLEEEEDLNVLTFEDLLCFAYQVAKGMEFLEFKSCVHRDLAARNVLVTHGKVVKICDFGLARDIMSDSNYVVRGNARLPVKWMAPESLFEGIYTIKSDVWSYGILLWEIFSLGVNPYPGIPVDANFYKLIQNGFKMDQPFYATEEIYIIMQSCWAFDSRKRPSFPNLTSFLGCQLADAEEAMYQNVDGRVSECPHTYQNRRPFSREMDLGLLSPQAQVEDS
Chain of Serine/threonine-protein kinase Chk2 (O96017 whole entry): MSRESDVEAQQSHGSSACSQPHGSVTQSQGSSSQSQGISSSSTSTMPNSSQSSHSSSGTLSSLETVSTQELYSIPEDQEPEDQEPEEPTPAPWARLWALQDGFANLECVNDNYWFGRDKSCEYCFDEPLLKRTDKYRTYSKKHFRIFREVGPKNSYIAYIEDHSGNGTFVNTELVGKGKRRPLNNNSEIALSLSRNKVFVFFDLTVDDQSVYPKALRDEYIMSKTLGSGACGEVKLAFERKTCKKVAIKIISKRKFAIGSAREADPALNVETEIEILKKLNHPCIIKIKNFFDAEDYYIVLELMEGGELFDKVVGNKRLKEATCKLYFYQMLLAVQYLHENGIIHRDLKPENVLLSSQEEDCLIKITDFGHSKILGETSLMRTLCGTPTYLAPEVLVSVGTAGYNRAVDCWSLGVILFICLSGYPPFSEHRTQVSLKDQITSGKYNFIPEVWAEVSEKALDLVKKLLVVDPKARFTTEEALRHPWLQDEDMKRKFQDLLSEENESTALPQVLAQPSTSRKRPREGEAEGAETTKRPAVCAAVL
Chain of Aurora kinase B (Q96GD4 whole entry): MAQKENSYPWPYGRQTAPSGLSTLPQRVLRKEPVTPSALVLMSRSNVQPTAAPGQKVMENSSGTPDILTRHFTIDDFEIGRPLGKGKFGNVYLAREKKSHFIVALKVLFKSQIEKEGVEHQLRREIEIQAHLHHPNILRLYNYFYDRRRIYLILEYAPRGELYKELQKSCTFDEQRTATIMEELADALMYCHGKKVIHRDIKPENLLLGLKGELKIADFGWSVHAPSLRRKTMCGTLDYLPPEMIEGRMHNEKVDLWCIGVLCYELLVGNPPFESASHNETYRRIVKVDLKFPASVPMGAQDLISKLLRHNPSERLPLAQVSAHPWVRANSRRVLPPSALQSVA
Chain of Cytochrome P450 2D6 (P10635 whole entry): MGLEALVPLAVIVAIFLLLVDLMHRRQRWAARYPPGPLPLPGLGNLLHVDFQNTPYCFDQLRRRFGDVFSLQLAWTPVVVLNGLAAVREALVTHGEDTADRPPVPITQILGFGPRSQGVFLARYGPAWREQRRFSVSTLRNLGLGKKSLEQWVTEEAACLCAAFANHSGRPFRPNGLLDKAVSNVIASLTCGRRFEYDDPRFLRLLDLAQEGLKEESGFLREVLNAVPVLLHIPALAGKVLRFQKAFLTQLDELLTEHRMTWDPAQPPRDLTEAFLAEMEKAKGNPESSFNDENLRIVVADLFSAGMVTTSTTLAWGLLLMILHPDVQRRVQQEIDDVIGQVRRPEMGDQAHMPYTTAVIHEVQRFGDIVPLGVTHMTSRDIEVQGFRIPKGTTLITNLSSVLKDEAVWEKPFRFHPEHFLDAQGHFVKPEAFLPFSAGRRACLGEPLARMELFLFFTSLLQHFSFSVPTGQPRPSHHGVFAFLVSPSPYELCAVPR
Chain of Cytochrome P450 2C19 (P33261 whole entry): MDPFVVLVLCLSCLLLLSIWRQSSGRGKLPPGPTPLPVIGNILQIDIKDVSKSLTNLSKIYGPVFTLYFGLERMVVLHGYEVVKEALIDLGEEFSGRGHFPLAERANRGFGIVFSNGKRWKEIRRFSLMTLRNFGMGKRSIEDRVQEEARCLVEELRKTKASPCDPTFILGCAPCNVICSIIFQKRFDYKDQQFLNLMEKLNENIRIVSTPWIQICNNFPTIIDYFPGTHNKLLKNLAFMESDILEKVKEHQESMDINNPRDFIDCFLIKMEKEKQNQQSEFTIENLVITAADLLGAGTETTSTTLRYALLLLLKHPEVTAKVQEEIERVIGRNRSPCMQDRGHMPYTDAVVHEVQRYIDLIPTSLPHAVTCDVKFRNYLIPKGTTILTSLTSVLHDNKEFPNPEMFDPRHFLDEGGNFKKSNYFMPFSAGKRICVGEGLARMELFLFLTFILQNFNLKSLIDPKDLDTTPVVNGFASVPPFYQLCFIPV

## O=c1[nH]cc(F)c(=O)[nH]1 [FLUOROURACIL]
[1]
  inhibition in vivo at 15 mg/kg: 46%

## c1ccc(-c2[nH]nc3ccccc23)cc1
[2]
  inhibition: inactive
[3]
  IC50: 12 µM
[4]
  Activity: inactive

## CCc1cccc(CC)c1NC(=O)Nc1ccc2[nH]nc(-c3cccc(S(N)(=O)=O)c3)c2c1
Cytochrome P450 3A4 [5]
  IC50: 1 µM
Cytochrome P450 3A4 [6]
  IC50: 10 µM
Cytochrome P450 2C19
  IC50: > 1 µM
[7]
  Papp: < 210 nm/s
[8]
  GI50: > 50 µM
Cytochrome P450 2D6
  IC50: > 10 µM
Cytochrome P450 1A2
  IC50: > 10 µM
[9]
  IC50: 0.41 µM
Aurora kinase B
  IC50: 2.4 µM
[10]
  solubility: < 0.1 µg/mL
[11]
  IC50: 0.13 µM
[12]
  IC50: 0.0035 µM
Cytochrome P450 2C9
  IC50: 1.7 µM

## NS(=O)(=O)c1cccc(-c2n[nH]c3ccc(C(=O)N[C@H]4CCc5ccccc54)cc23)c1
[4]
  Activity: inactive
